Published values collected from several papers.
Compare with care: the assays were run in different laboratories.
Target: Casein kinase I isoform delta (CSNK1D, Homo sapiens, UniProt P48730)

| Compound | read-out | action | technique | concentration | quantity | value |
| --- | --- | --- | --- | --- | --- | --- |
| CC/C(=N\NC(=O)NCc1cccc(O)c1)c1ccc(O)c(C)c1O | enzyme activity | inhibitor |  | 0.1 µM | inhibition | 3.7% |
| Cc1nc(N2CC[C@@H](O)C2)ncc1-c1cc(C(F)(F)F)cc2[nH]ncc12 | cell-free assay |  | competition with immobilised ligand | 1 µM | remaining binding | 95% |
| FC(F)(F)Oc1cccc(-c2cnc3ccc(-c4ccncc4)nn23)c1 | enzyme activity | inhibitor | radiometric | 1 µM | activity vs control | 100% |
| COc1cc2ncnc(Nc3ccc(Oc4ccccc4)c(C)c3C)c2cc1OC | enzyme activity | inhibitor |  | 1 µM | inhibition | 1% |
| COc1cc(Nc2cnc(C#N)c(O[C@H](C)CN(C)C)n2)ncc1-c1cnn(C)c1 | enzyme activity | inhibitor | radiometric | 1 µM | remaining activity | 76% |
| Cc1cc(-n2nc(Cc3cc(F)cc(C(F)(F)F)c3)nc2C)ccc1C(N)=O | cell-free assay |  | competition with immobilised ligand | 1 µM | remaining binding | 100% |
| O=C1NC(=O)c2cc(Nc3ccc(F)cc3)c(Nc3ccc(F)cc3)cc21 | cell-free assay |  |  | 0.5 µM | remaining signal | 109% |
| Nc1cnc(N2CCc3cc(S(=O)(=O)Nc4c(F)cc(Cl)cc4F)cc(N4CCCC4=O)c32)nc1 | cell-free assay |  | competition with immobilised ligand | 1 µM | remaining binding | 98% |
| O=C(CSc1nc2nccnc2c(=O)n1CCc1ccccc1)Nc1nccs1 | enzyme activity | inhibitor |  | 10 µM | inhibition | 7% |
| CN1CC(Oc2cnc(C#N)cc2-c2ccn3nc(NC(=O)C4CC4)cc3c2)C1 | enzyme activity | inhibitor |  | 1 µM | inhibition | -20% |
| CO[C@@H](C)c1c(Nc2ccc([C@H](N(C)C(=O)C3CCS(=O)(=O)CC3)C(F)(F)F)cc2)cnc2cc(Cl)nn12 | cell-free assay |  | competition with immobilised ligand | 1 µM | remaining binding | 88% |
| O=C(Nc1cnn(-c2csc(C(=O)NC3COC3)c2)c1)Nc1ccccc1Cl | enzyme activity | inhibitor |  | 5 µM | remaining activity | 101% |
| O=C1CCc2cc(Nc3cc(OC4CCOCC4)c([N+](=O)[O-])cc3Cl)ccc2N1 | cell-free assay |  | competition with immobilised ligand | 1 µM | remaining binding | 90% |
| Nc1ncnc2c1cnn2-c1ccccc1 | cell-free assay |  |  | 0.5 µM | remaining signal | 79.5% |
| O=C(Cc1cccc(Cl)c1)Nc1nc2ccccc2s1 | cell-free assay |  |  | 10 µM | inhibition | > 60% |
| CO[C@H]1CC[C@H](CNc2ccc(S(=O)(=O)NC(=O)c3ccc(N4CCN(CC5=C(c6ccc(Cl)cc6)CC(C)(C)CC5)CC4)cc3Oc3cnc4[nH]ccc4c3)cc2[N+](=O)[O-])CC1 | cell-free assay |  | competition with immobilised ligand | 1 µM | remaining binding | 93% |
| Cc1cc(NC(=O)c2cccc3cc(-c4cccc5[nH]nc(N)c45)ccc23)ccc1F | enzyme activity | inhibitor |  | 0.1 µM | activity vs control | 96% |
| CCCOc1ccc([C@H]2[C@H](C(=O)O)[C@@H](c3ccc4c(c3)OCO4)CN2CC(=O)Nc2c(CC)cccc2CC)cc1 | cell-free assay |  | competition with immobilised ligand | 1 µM | remaining binding | 80% |
| CS(=O)(=O)CCNCc1ccc(-c2ccc3ncnc(Nc4ccc(OCc5cccc(F)c5)c(Cl)c4)c3c2)o1 | cell-free assay |  |  | 0.5 µM | remaining signal | 91.2% |
| Cc1ccc(NC(=O)c2ccc(C)c(C(F)(F)F)c2)cc1C#Cc1nn(C2CCC(O)CC2)c2ncnc(N)c12 (stereo not shown) | cell-free assay |  |  | 10 µM | remaining signal | 88% |
| CNc1cccc2cc(C(=O)Nc3ccc(C(=O)O)cc3)c(=O)[nH]c12 | enzyme activity | inhibitor |  | 10 µM | inhibition | 25% |
| CC(C)(O)[C@H]1CC[C@H](Nc2ccc3ncc(-c4cccc(C(F)(F)F)c4)n3n2)CC1 | enzyme activity | inhibitor |  | 1 µM | remaining activity | 84.2% |
| Cc1nccc(COC(=O)N2C[C@@H]3[C@@H](CNC(=O)c4ccc5[nH]nnc5c4)[C@@H]3C2)n1 | cell-free assay |  | competition with immobilised ligand | 1 µM | remaining binding | 97% |
| N#CCCc1ccc2c(c1)-c1[nH]c3ccc([N+](=O)[O-])cc3c1CC(=O)N2 | cell-free assay |  |  | 0.5 µM | remaining signal | 97.4% |
| CC(C)(C)c1nc2c(s1)c1nc(N)ncc1c1ccc(NS(=O)(=O)c3c(F)cccc3F)c(F)c12 | enzyme activity | inhibitor | radiometric | 1 µM | remaining activity | 79% |
